Measured values as given in ChEMBL document CHEMBL2417369, “Synthesis and evaluation of heteroaryl substituted diazaspirocycles as scaffolds to probe the ATP-binding site of protein kinases” (Bioorg Med Chem, 2013).

Assays:
[1] = target: Mitogen-activated protein kinase 1 (Homo sapiens, UniProt P28482); experiment: Inhibition of MAPK2 (unknown origin) at 30 uM by microfluidic mobility shift assay relative to control
How it was run: (§1)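 Single-point screen at 30 µM test compound across a 24-kinase panel in a microfluidic assay format. ATP was set near each enzyme's Km,[ATP]. […] The pan-AGC inhibitor H-89 served as an internal control on every assay plate.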

[2] = target: Vascular endothelial growth factor receptor 2 (Homo sapiens) (UniProt P35968); experiment: Inhibition of KDR (unknown origin) at 30 uM by microfluidic mobility shift assay relative to control; how it was run: as §1
[3] = target: Fibroblast growth factor receptor 4 (Homo sapiens) (UniProt P22455); experiment: Inhibition of FGFR4 (unknown origin) at 30 uM by microfluidic mobility shift assay relative to control; how it was run: as §1
[4] = target: RAF proto-oncogene serine/threonine-protein kinase (Homo sapiens) (UniProt P04049); experiment: Inhibition of c-RAF (unknown origin) at 30 uM by microfluidic mobility shift assay relative to control
How it was run: (§2)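 Single-point screen against a 24-kinase panel in a commercial microfluidic assay format. Compounds were tested at 30 µM, with ATP at approximately the Km,[ATP] of each enzyme. H-89 was included on each assay plate as an internal control.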

Homo sapiens [5] = organism: Homo sapiens; experiment: Inhibition of CSNK1 (unknown origin) at 30 uM by microfluidic mobility shift assay relative to control; how it was run: as §1
[6] = tested on: Tyrosine-protein kinase ABL1 (Homo sapiens), P00519 [T315I]; experiment: Inhibition of ABL T315I mutant (unknown origin) at 30 uM by microfluidic mobility shift assay relative to control; type: protein assay; how it was run: as §1
[7] = target: Protein kinase C theta type (Homo sapiens) (UniProt Q04759); experiment: Inhibition of PKCtheta (unknown origin) at 30 uM by microfluidic mobility shift assay relative to control; how it was run: as §2
[8] = target: T1, Calcium/calmodulin-dependent protein kinase type IV (Homo sapiens) (UniProt Q16566); experiment: Inhibition of CAMK4 (unknown origin) at 30 uM by microfluidic mobility shift assay relative to control; how it was run: as §1
T1 sequence (whole entry): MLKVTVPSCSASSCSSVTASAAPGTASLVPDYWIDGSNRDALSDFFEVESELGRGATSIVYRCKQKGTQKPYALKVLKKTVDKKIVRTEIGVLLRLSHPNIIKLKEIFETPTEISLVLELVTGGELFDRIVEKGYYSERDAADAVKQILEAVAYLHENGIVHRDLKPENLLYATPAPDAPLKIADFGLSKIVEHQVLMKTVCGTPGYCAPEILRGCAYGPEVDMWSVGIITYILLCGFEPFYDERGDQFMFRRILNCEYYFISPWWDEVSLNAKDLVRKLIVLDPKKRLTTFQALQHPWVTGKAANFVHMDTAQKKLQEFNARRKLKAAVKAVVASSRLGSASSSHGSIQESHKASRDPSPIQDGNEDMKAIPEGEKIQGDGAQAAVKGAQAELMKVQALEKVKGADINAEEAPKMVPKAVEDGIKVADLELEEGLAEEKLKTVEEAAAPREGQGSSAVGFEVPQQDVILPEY

[9] = target: RAC-gamma serine/threonine-protein kinase (Homo sapiens) (UniProt Q9Y243); experiment: Inhibition of AKT3 (unknown origin) at 30 uM by microfluidic mobility shift assay relative to control; how it was run: as §1
[10] = target: T2, Serine/threonine-protein kinase BRSK2 (Homo sapiens) (UniProt Q8IWQ3); experiment: Inhibition of BRSK2 (unknown origin) at 30 uM by microfluidic mobility shift assay relative to control; how it was run: as §1
T2 sequence (whole entry): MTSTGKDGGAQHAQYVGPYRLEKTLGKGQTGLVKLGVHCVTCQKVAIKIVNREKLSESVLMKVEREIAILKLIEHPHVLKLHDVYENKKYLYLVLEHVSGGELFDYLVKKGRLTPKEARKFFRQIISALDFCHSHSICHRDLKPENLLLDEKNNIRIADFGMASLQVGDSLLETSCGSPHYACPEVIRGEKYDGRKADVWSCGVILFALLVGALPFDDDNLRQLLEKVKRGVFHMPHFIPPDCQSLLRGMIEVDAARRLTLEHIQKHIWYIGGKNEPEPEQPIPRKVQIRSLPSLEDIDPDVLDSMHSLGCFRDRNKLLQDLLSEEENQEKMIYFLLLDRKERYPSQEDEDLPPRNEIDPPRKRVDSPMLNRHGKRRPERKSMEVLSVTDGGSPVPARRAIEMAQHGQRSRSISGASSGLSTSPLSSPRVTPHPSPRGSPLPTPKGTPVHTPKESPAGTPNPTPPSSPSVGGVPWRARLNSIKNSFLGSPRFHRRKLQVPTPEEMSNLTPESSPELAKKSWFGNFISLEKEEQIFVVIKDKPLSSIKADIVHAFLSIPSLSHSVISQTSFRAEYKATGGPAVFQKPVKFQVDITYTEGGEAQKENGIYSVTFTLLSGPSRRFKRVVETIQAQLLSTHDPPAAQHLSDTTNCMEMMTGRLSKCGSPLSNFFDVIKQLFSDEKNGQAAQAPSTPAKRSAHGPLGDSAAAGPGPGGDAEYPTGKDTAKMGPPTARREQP

[11] = target: Serine/threonine-protein kinase MARK2 (Homo sapiens) (UniProt Q7KZI7); experiment: Inhibition of MARK2 (unknown origin) at 30 uM by microfluidic mobility shift assay relative to control; how it was run: as §1
[12] = target: T3, Mitogen-activated protein kinase 12 (Homo sapiens) (UniProt P53778); experiment: Inhibition of p38gamma (unknown origin) at 30 uM by microfluidic mobility shift assay relative to control; how it was run: as §2
T3 sequence (whole entry): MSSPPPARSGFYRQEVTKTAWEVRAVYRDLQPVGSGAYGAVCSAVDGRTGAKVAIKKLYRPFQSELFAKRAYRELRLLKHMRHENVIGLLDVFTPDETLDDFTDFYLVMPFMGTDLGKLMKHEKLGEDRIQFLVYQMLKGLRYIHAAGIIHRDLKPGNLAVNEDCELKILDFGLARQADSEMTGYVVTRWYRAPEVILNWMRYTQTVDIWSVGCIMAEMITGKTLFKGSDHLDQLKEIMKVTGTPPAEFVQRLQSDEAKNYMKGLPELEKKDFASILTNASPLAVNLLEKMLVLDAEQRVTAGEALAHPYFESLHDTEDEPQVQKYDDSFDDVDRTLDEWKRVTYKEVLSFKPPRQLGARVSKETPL

Homo sapiens [13] = organism: Homo sapiens; experiment: Inhibition of CAMK2 (unknown origin) at 30 uM by microfluidic mobility shift assay relative to control; how it was run: as §1
[14] = target: AMP-activated protein kinase, AMPK (Homo sapiens) (UniProt P54646+O43741+P54619+Q9UGJ0+Q9Y478+Q13131+Q9UGI9); experiment: Inhibition of AMPK (unknown origin) at 30 uM by microfluidic mobility shift assay relative to control; type: protein-complex assay; how it was run: as §1
[15] = target: Ribosomal protein S6 kinase alpha-3 (Homo sapiens) (UniProt P51812); experiment: Inhibition of RSK2 (unknown origin) at 30 uM by microfluidic mobility shift assay relative to control; how it was run: as §2
[16] = target: Tyrosine-protein kinase BTK (Homo sapiens) (UniProt Q06187); experiment: Inhibition of BTK (unknown origin) at 30 uM by microfluidic mobility shift assay relative to control; how it was run: as §1
Chain of Tyrosine-protein kinase BTK (Homo sapiens) (Q06187 whole entry): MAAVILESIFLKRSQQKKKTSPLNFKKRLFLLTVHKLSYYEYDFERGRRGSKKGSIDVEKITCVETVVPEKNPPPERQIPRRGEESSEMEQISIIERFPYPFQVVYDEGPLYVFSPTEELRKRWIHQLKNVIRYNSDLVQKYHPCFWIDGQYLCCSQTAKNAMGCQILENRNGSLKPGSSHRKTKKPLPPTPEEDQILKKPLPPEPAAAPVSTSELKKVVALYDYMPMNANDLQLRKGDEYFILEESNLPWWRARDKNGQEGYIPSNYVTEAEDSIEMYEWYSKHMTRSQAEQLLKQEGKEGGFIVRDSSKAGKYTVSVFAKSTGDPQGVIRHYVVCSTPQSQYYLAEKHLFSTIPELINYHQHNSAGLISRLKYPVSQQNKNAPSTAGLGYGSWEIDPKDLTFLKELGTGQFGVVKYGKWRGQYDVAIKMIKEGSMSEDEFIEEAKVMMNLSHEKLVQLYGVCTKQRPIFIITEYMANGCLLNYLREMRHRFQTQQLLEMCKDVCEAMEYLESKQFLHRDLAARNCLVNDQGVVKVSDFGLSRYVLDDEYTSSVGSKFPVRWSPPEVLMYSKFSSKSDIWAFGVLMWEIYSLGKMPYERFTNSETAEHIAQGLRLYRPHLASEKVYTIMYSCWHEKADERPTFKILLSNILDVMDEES

Chain of Serine/threonine-protein kinase MARK2 (Homo sapiens) (Q7KZI7 whole entry): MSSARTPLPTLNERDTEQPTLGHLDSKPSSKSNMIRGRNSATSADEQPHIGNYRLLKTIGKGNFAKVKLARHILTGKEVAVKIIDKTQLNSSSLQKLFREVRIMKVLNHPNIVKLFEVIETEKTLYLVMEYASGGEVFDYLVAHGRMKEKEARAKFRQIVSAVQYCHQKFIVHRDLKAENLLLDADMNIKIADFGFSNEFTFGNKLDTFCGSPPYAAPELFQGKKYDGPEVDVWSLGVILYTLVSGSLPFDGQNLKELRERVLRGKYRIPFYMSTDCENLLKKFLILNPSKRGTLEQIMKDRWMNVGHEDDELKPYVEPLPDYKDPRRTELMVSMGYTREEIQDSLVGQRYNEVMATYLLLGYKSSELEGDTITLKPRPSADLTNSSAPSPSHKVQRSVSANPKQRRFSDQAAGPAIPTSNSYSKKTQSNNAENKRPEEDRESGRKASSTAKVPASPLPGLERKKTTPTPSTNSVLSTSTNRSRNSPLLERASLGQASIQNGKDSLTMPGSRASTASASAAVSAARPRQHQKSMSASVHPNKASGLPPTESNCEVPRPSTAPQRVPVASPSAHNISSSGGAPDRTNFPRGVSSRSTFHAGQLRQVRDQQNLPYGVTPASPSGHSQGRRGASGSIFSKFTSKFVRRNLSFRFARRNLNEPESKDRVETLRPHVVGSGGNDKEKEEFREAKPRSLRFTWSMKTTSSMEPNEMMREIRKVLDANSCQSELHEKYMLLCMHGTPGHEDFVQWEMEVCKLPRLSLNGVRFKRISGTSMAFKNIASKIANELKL
Chain of Fibroblast growth factor receptor 4 (Homo sapiens) (P22455 22-802 limits assumed): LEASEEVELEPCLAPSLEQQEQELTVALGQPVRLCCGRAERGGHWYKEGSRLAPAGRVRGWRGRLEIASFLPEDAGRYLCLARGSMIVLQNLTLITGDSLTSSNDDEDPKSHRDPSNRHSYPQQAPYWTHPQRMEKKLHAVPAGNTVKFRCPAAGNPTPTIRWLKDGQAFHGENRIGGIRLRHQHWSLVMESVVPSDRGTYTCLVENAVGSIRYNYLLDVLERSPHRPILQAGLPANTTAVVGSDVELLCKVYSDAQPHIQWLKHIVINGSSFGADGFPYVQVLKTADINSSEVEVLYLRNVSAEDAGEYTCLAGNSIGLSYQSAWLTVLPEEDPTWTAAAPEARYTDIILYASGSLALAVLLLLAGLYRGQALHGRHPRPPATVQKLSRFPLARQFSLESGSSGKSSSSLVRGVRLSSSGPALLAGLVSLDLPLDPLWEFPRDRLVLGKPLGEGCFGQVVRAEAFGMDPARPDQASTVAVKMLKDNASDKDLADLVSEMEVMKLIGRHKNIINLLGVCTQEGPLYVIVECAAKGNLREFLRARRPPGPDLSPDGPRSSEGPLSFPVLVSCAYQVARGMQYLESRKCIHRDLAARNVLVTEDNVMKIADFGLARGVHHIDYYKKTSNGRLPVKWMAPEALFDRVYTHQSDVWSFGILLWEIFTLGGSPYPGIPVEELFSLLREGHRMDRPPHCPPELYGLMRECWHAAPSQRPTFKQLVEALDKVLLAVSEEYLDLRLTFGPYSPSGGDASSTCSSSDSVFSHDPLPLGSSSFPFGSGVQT
Chain of RAF proto-oncogene serine/threonine-protein kinase (Homo sapiens) (P04049 whole entry): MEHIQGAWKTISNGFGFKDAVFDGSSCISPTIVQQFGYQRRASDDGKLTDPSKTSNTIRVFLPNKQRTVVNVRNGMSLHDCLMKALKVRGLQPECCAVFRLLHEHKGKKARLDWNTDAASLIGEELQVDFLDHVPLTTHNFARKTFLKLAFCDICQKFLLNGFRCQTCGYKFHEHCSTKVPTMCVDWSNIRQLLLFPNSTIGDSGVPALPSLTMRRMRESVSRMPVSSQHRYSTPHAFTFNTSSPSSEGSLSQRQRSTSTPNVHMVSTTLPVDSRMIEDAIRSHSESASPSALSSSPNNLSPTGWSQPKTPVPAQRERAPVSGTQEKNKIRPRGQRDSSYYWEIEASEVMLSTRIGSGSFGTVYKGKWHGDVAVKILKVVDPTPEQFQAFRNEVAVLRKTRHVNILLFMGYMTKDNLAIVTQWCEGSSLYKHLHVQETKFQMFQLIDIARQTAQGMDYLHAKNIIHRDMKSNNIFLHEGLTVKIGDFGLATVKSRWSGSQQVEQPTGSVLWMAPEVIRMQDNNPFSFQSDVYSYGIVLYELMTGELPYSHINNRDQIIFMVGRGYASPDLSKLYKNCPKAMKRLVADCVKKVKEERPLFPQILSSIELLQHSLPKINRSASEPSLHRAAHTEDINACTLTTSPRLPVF
Chain of Ribosomal protein S6 kinase alpha-3 (Homo sapiens) (P51812 whole entry): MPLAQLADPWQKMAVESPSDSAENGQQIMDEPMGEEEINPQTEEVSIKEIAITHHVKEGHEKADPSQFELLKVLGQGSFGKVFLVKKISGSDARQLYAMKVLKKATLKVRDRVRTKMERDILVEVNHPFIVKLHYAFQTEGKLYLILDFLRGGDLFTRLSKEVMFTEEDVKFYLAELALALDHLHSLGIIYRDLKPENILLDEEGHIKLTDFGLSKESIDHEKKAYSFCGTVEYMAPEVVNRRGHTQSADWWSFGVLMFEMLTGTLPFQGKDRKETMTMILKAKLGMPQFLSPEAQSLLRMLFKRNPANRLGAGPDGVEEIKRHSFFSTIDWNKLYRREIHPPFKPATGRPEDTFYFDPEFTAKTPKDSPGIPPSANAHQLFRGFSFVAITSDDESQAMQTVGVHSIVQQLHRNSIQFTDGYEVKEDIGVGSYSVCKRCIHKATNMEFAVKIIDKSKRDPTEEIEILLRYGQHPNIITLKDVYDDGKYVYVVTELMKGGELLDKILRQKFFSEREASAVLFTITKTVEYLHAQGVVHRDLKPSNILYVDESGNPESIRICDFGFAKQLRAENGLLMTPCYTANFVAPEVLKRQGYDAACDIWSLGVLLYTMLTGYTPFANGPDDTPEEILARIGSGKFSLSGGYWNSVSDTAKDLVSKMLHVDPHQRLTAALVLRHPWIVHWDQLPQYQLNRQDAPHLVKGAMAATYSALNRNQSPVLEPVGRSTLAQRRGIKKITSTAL
Chain of Mitogen-activated protein kinase 1 (P28482 whole entry): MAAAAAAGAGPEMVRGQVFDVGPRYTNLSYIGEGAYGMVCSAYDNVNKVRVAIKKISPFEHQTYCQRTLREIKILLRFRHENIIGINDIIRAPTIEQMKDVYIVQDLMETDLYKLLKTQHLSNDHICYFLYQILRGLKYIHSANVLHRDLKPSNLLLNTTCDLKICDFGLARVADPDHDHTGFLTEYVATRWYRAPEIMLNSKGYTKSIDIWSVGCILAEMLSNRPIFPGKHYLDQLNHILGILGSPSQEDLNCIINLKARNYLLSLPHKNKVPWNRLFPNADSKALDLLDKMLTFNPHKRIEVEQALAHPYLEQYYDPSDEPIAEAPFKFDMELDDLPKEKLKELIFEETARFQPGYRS
Chain of RAC-gamma serine/threonine-protein kinase (Homo sapiens) (Q9Y243 whole entry): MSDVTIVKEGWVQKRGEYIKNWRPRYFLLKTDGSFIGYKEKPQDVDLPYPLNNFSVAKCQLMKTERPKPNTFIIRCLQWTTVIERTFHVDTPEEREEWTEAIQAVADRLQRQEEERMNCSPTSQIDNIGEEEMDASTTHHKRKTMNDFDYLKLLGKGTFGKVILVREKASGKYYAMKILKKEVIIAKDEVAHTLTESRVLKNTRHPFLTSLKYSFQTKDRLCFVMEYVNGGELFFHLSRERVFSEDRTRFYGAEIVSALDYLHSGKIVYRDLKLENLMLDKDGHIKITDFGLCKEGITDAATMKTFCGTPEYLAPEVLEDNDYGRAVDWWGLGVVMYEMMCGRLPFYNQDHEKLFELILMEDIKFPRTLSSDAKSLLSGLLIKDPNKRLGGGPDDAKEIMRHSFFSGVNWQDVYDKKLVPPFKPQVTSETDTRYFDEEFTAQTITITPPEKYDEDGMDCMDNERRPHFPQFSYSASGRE

Row | inhibition [1] [%] | inhibition [2] [%] | inhibition [3] [%] | inhibition [4] [%] | inhibition (Homo sapiens [5]) [%] | inhibition [6] [%] | inhibition [7] [%] | inhibition [8] [%] | inhibition [9] [%] | inhibition [10] [%] | inhibition [11] [%] | inhibition [12] [%] | inhibition (Homo sapiens [13]) [%] | inhibition [14] [%] | inhibition [15] [%] | inhibition [16] [%] | SMILES
1 | 6 | 11 | 0 | 15 | 11 | 17 | 75 | 14 | 101 | 0 | 60 | 11 | 17 | 78 | 94 | 11 | c1ccc(CC2CCNC3(CCN(c4ncnc5[nH]cnc45)CC3)C2)cc1 (racemic)
2 | 9 | 35 | 4 | 13 | 11 | 14 | 77 | 18 | 96 | 16 | 72 | 6 | 13 | 66 | 84 | 0 | c1ccc(C2CCNC3(CCN(c4ncnc5[nH]cnc45)CC3)C2)cc1 (racemic)
3 | 15 | 31 | 7 | 11 | 14 | 16 | 17 | 18 | 69 | 1 | 47 | 3 | 9 | 70 | 63 | 0 | c1ccc(CC2CCC3(CCN(c4ncnc5[nH]cnc45)CC3)NC2)cc1 (racemic)
